Test results from ChEMBL document CHEMBL1145896, “5-Substituted-2,4-diamino-6-[2-(phosphonomethoxy)ethoxy]pyrimidines-acyclic nucleoside phosphonate analogues with antiviral activity” (J Med Chem, 2003).

Tests used:
[1] = system: Human alphaherpesvirus 3; assay: Antiviral activity against 07/1 strain of VZV in HEL ([…]) cells.; type: functional, organism-based
Method in brief: (§1)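 Inhibition of virus-induced cytopathicity. HSV-1 and HSV-2 were tested in E6SM cells; VZV and CMV in HEL cells. Confluent monolayers were inoculated with 100 CCID50 of virus. After 1–2 h adsorption, residual virus was removed and compound was added at serial concentrations (400, 200, 100, ... μg/mL). Cytopathicity was scored once untreated infected controls reached complete CPE.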

[2] = system: Cytomegalovirus; assay: Antiviral activity against AD169 strain of cytomegalovirus (CMV) in HEL ([…]) cells.; type: functional, organism-based; method in brief: as §1
[3] = system: CCRF-CEM; assay: Cytotoxicity against CEM (human lymphoblastic leukemia) cells in vitro.; type: functional
[4] = system: Cytomegalovirus; assay: Antiviral activity against Davis strain of cytomegalovirus (CMV) in HEL ([…]) cells.; type: functional, organism-based; method in brief: as §1
[5] = Antiviral activity against vaccinia virus in HEL ([…]) cells.; type: functional, cell-based
[6] = system: Human immunodeficiency virus 1; assay: Antiviral activity against HIV-1 (IIIB) in CEM (human leukemia) cells.; type: functional, organism-based; conditions: ccrf-cem
Method in brief: (§2)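 Human CEM cells (~3 × 10^5 cells/mL) were infected with 100 CCID50 per mL of HIV-1 (IIIB) or HIV-2 (ROD) and seeded into wells containing compound dilutions. After 4 days at 37 °C, syncytium (giant cell) formation was examined microscopically.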

[7] = system: Human immunodeficiency virus 2; assay: Antiviral activity against HIV-2 (ROD) in CEM (human leukemia) cells.; type: functional, organism-based; conditions: ccrf-cem; method in brief: as §2
[8] = Antiviral activity against KOS strain of HSV-1 in E6SM cells.; type: functional, cell-based, herpes simplex virus; method in brief: as §1
[9] = system: Moloney murine sarcoma virus; assay: Antiviral activity against murine sarcoma virus; type: functional, organism-based
Method in brief: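 Murine C3H/3T3 embryo fibroblasts were seeded at 5 × 10^5 cells/mL. After 24 h, cells were infected with 80 focus-forming units of MSV (from mouse tumours) for 90–120 min at 37 °C. Medium was then replaced by fresh medium containing varied compound concentrations, and MSV-induced transformation was the read-out.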

[10] = system: Human alphaherpesvirus 3; assay: Antiviral activity against OKA strain of VZV in HEL ([…]) cells.; type: functional, organism-based; parameters: unit not given here; method in brief: as §1
[11] = Antiviral activity against G strain of HSV-2 in E6SM cells.; type: functional, cell-based, herpes simplex virus; method in brief: as §1

| SMILES | EC50 [1] | EC50 [2] | CC50 [3] | EC50 [4] | EC50 [5] | EC50 [6] | EC50 [7] | EC50 [8] | EC50 [9] | EC50 [10] | EC50 [11] |
| --- | --- | --- | --- | --- | --- | --- | --- | --- | --- | --- | --- |
| Nc1nc(N)c(Cc2ccccc2)c(OCCOCP(=O)(O)O)n1 | > 0.15 uM ml-1 | > 0.15 uM ml-1 | > 300 µM | > 0.15 uM ml-1 | > 1.2 uM ml-1 | > 0.3 uM ml-1 | > 0.3 uM ml-1 | > 1.2 uM ml-1 | > 1.12 uM ml-1 | > 0.15 |  |
| N#CCc1c(N)nc(N)nc1OCCOCP(=O)(O)O | 0.11 uM ml-1 | > 0.15 uM ml-1 | > 300 µM | > 0.15 uM ml-1 | > 1.2 uM ml-1 | > 0.3 uM ml-1 | > 0.3 uM ml-1 | > 1.2 uM ml-1 | 0.3 uM ml-1 | 0.14 | > 1.2 uM ml-1 |
| Nc1nc(N)c(Br)c(OCCOCP(=O)(O)O)n1 | > 0.15 uM ml-1 | > 0.15 uM ml-1 | > 300 µM |  | 0.7 uM ml-1 | 0.0073 uM ml-1 | 0.0095 uM ml-1 | 0.7 uM ml-1 | 0.007 uM ml-1 |  | 0.7 uM ml-1 |
| C=CCc1c(N)nc(N)n(CCOCP(=O)(O)O)c1=O | > 0.15 uM ml-1 | > 0.15 uM ml-1 | > 300 µM | > 0.15 uM ml-1 | > 1.2 uM ml-1 | > 0.3 uM ml-1 | > 0.3 uM ml-1 | > 1.2 uM ml-1 | > 1.12 uM ml-1 | > 0.15 | 0.77 uM ml-1 |
| C=CCc1c(N)nc(N)nc1OCCOCP(=O)(O)O | > 0.15 uM ml-1 | > 0.15 uM ml-1 | > 300 µM | > 0.15 uM ml-1 | > 1.2 uM ml-1 | > 0.3 uM ml-1 | > 0.3 uM ml-1 | > 1.2 uM ml-1 | > 1.12 uM ml-1 | > 0.15 | 0.79 uM ml-1 |
| Nc1nc(N)c(Cl)c(OCCOCP(=O)(O)O)n1 |  | > 0.12 uM ml-1 | 300 µM | > 0.6 uM ml-1 | > 1.2 uM ml-1 | 0.0031 uM ml-1 | 0.0044 uM ml-1 | > 1.2 uM ml-1 | 0.0028 uM ml-1 |  | > 1.2 uM ml-1 |
| Nc1nc(N)n(CCOCP(=O)(O)O)c(=O)c1CC(=O)O | > 0.15 uM ml-1 | > 0.15 uM ml-1 | > 300 µM | > 0.15 uM ml-1 | > 1.2 uM ml-1 | > 0.3 uM ml-1 | > 0.3 uM ml-1 | > 1.2 uM ml-1 | 0.082 uM ml-1 | > 0.15 | > 1.2 uM ml-1 |
| Nc1nc(N)n(CCOCP(=O)(O)O)c(=O)c1Cc1ccccc1 | > 0.15 uM ml-1 | > 0.15 uM ml-1 | > 300 µM | > 0.15 uM ml-1 | > 1.2 uM ml-1 | > 0.3 uM ml-1 | > 0.3 uM ml-1 | > 1.2 uM ml-1 | > 1.12 uM ml-1 | > 0.15 | > 1.2 uM ml-1 |
| Nc1nc(N)c(-c2ccccc2)c(OCCOCP(=O)(O)O)n1 | > 0.15 uM ml-1 | > 0.15 uM ml-1 | > 300 µM | > 0.15 uM ml-1 | > 1.2 uM ml-1 | > 0.3 uM ml-1 | > 0.3 uM ml-1 | > 1.2 uM ml-1 | > 1.12 uM ml-1 | > 0.15 | > 1.2 uM ml-1 |
| Nc1nc(N)c(CC(=O)O)c(OCCOCP(=O)(O)O)n1 | > 0.15 uM ml-1 | > 0.15 uM ml-1 | > 300 µM | > 0.15 uM ml-1 | > 1.2 uM ml-1 | > 0.3 uM ml-1 | > 0.3 uM ml-1 | > 1.2 uM ml-1 | 0.046 uM ml-1 | > 0.15 | > 1.2 uM ml-1 |
| Nc1cc(OC[C@H](CO)OCP(=O)(O)O)nc(N)n1 | 0.00024 uM ml-1 | 0.13 uM ml-1 | 23 µM | 0.12 uM ml-1 | 0.0065 uM ml-1 | > 0.014 uM ml-1 | 0.014 uM ml-1 | 0.0048 uM ml-1 | > 0.0027 uM ml-1 | 0.00017 | 0.017 uM ml-1 |
| Nc1nc(N)n(CCOCP(=O)(O)O)c(=O)c1C1CC1 | > 0.15 uM ml-1 | > 0.15 uM ml-1 | > 300 µM |  | > 1.2 uM ml-1 | > 0.3 uM ml-1 | > 0.3 uM ml-1 | > 1.2 uM ml-1 | > 1.12 uM ml-1 |  | > 1.2 uM ml-1 |
| N#CCc1c(N)nc(N)n(CCOCP(=O)(O)O)c1=O | 0.084 uM ml-1 | > 0.15 uM ml-1 | > 300 µM | > 0.15 uM ml-1 | > 1.2 uM ml-1 | > 0.3 uM ml-1 | > 0.3 uM ml-1 | > 1.2 uM ml-1 | 0.3 uM ml-1 | > 0.15 | > 1.2 uM ml-1 |
| Cc1c(N)nc(N)n(CCOCP(=O)(O)O)c1=O | > 0.15 uM ml-1 | > 0.15 uM ml-1 | > 300 µM |  | > 1.2 uM ml-1 | > 0.3 uM ml-1 | > 0.3 uM ml-1 | > 1.2 uM ml-1 | > 1.12 uM ml-1 |  | > 1.2 uM ml-1 |
| Nc1ncnc2c1ncn2CCOCP(=O)(O)O [ADEFOVIR] |  | 0.1 uM ml-1 | 56 µM | 0.27 uM ml-1 | > 0.17 uM ml-1 | 0.0033 uM ml-1 | 0.0066 uM ml-1 | 0.024 uM ml-1 | 0.0022 uM ml-1 |  | 0.024 uM ml-1 |
| C[C@H](Cn1cnc2c(N)ncnc21)OCP(=O)(O)O [TENOFOVIR ANHYDROUS] | 0.17 uM ml-1 | > 0.17 uM ml-1 | 410 µM | > 0.17 uM ml-1 | > 0.17 uM ml-1 | 0.0012 uM ml-1 | 0.0014 uM ml-1 | > 0.17 uM ml-1 | 0.0046 uM ml-1 |  | > 0.17 uM ml-1 |
